Activity calls are given as the source filed them. The calls are words filed in the database; no cut-off is given here.
Legend:
[1] = Induction of IFN-gamma secretion in human CD161+ CD3+ NKT cells at 10 ug/ml after 18 hrs relative to basal level; format: functional
Summary of the method: (§1)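 Human Vα24i NKT cell lines were expanded for 10 days on irradiated (3,000 rad) autologous immature DCs with 10 units/ml IL-2. The cells (1 × 10^5) were cocultured with 5 × 10^4 irradiated immature CD14+ DCs plus glycolipid at 10 μg/ml. Supernatants were collected at 18 h and read on a 22-plex Luminex bead panel. Triplicates, mean ± SD.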

[2] = Induction of IL2 secretion in human CD161+ CD3+ NKT cells at 10 ug/ml after 18 hrs relative to basal level; format: functional; summary of the method: as §1
[3] = Induction of IL12p70 secretion in human CD161+ CD3+ NKT cells at 10 ug/ml after 18 hrs relative to basal level; format: functional; summary of the method: as §1
[4] = Induction of IL12p40 secretion in human CD161+ CD3+ NKT cells at 10 ug/ml after 18 hrs relative to basal level; format: functional; summary of the method: as §1
[5] = Induction of RANTES secretion in human CD161+ CD3+ NKT cells at 10 ug/ml after 18 hrs relative to basal level; format: functional; summary of the method: as §1
[6] = Induction of MIPalpha secretion in human CD161+ CD3+ NKT cells at 10 ug/ml after 18 hrs relative to basal level; format: functional; summary of the method: as §1
[7] = Induction of MCP1 secretion in human CD161+ CD3+ NKT cells at 10 ug/ml after 18 hrs relative to basal level; format: functional; summary of the method: as §1
[8] = Induction of TNFalpha secretion in human CD161+ CD3+ NKT cells at 10 ug/ml after 18 hrs relative to basal level; format: functional; summary of the method: as §1
[9] = system: Mus musculus; assay: Increase in CD8/CD4 T cell ratio in BALB/c mouse at 2 ug, iv after 72 hrs by flow cytometry; format: functional, organism-based
[10] = system: TC1; assay: Antitumor activity in TC1 cells xenografted C57BL/6 mouse assessed as suppression of tumor growth at 2 ug, iv; format: functional, cell-based
Summary of the method: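 C57BL/6 mice (n = 5/group) were inoculated i.v. with TC-1 lung cancer cells. They were then treated i.v. with 2 μg glycolipid per mouse, or 100 μl of 1% DMSO, twice weekly for 4 weeks. Kaplan–Meier survival and body weight were followed, with tumor-free mice as an additional control.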

[11] = system: Mus musculus; assay: Induction of IFN-gamma secretion in BALB/c mouse serum at 2 ug, iv after 18 hrs relative to control; format: functional
Summary of the method: (§2)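 BALB/c mice received an i.v. injection of 100 μl of glycolipid diluted to 20 μg/ml in saline from DMSO stock, with 1% DMSO as vehicle. Serum cytokines/chemokines were measured at 2 and 18 h after injection.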

[12] = system: Mus musculus; assay: Induction of IL1-beta secretion in BALB/c mouse serum at 2 ug, iv after 18 hrs relative to control; format: functional; summary of the method: as §2
[13] = system: Mus musculus; assay: Induction of IL2 secretion in BALB/c mouse serum at 2 ug, iv after 2 hrs relative to control; format: functional; summary of the method: as §2
[14] = system: Mus musculus; assay: Induction of IL12p70 secretion in BALB/c mouse serum at 2 ug, iv after 18 hrs relative to control; format: functional; summary of the method: as §2
[15] = system: Mus musculus; assay: Induction of RANTES secretion in BALB/c mouse serum at 2 ug, iv after 2 hrs relative to control; format: functional; summary of the method: as §2
[16] = system: Mus musculus; assay: Induction of MCP1 secretion in BALB/c mouse serum at 2 ug, iv after 2 hrs relative to control; format: functional; summary of the method: as §2
[17] = system: Mus musculus; assay: Induction of KC secretion in BALB/c mouse serum at 2 ug, iv after 2 hrs relative to control; format: functional; summary of the method: as §2
[18] = system: Mus musculus; assay: Induction of TNFalpha secretion in BALB/c mouse serum at 2 ug, iv after 18 hrs relative to control; format: functional; summary of the method: as §2
[19] = system: Mus musculus; assay: Induction of GM-CSF secretion in BALB/c mouse serum at 2 ug, iv after 2 hrs relative to control; format: functional; summary of the method: as §2
[20] = system: Mus musculus; assay: Induction of IL6 secretion in BALB/c mouse serum at 2 ug, iv after 2 hrs relative to control; format: functional; summary of the method: as §2
[21] = system: Mus musculus; assay: Induction of IL10 secretion in BALB/c mouse serum at 2 ug, iv after 18 hrs relative to control; format: functional; summary of the method: as §2
[22] = Induction of IL3 secretion in human CD161+ CD3+ NKT cells at 10 ug/ml after 18 hrs relative to basal level; format: functional; summary of the method: as §1
[23] = Induction of GM-CSF secretion in human CD161+ CD3+ NKT cells at 10 ug/ml after 18 hrs relative to basal level; format: functional; summary of the method: as §1
[24] = Induction of IL15 secretion in human CD161+ CD3+ NKT cells at 10 ug/ml after 18 hrs relative to basal level; format: functional; summary of the method: as §1
[25] = Induction of IL4 secretion in human CD161+ CD3+ NKT cells at 10 ug/ml after 18 hrs relative to basal level; format: functional; summary of the method: as §1
[26] = Induction of IL6 secretion in human CD161+ CD3+ NKT cells at 10 ug/ml after 18 hrs relative to basal level; format: functional; summary of the method: as §1
[27] = Induction of IL10 secretion in human CD161+ CD3+ NKT cells at 10 ug/ml after 18 hrs relative to basal level; format: functional; summary of the method: as §1
[28] = Induction of IL13 secretion in human CD161+ CD3+ NKT cells at 10 ug/ml after 18 hrs relative to basal level; format: functional; summary of the method: as §1
[29] = system: HeLa; assay: Activation of TCR in human HeLa cells overexpressing CD1d assessed as increase in CD3epsilon phosphorylation; format: cell-based
Summary of the method: (§3)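 Human HeLa, HeLa-CD1d or autologous immature DCs were loaded with glycolipid at 10 μg/ml, or DMSO, for 2 h. Then 3 × 10^5 naïve CD161+/CD3+ NKT cells were added; these were bead-isolated and kept in 100 units/ml IL-2. After 5–10 min the cells were washed and lysed at 4°C. Phospho-CD3ε, ERK1/2 (Thr-185/Tyr-187) and CREB (Ser-133) were read by Luminex bead assay as median fluorescence normalized to total protein, expressed as fold over 1% DMSO.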

[30] = system: dendritic; assay: Activation of TCR in human immature dendritic cells assessed as increase in CD3epsilon phosphorylation; format: cell-based; summary of the method: as §3
[31] = system: dendritic; assay: Activation of TCR in human immature dendritic cells assessed as increase in ERK1/2 phosphorylation; format: cell-based; summary of the method: as §3
[32] = system: dendritic; assay: Activation of TCR in human immature dendritic cells assessed as increase in CREB phosphorylation; format: cell-based; summary of the method: as §3
[33] = system: Mus musculus; assay: Activation of dendritic cells in BALB/c mouse at 2 ug, iv after 72 hrs by flow cytometry; format: functional, organism-based
Summary of the method: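 BALB/c mice (n = 4/group) were given 100 μl of glycolipid at 20 μg/ml in saline i.v., or 100 μl of 1% DMSO. Spleens were harvested after 72 h and splenocyte subsets counted by flow cytometry: mature DCs as CD11c+/CD80+/CD86+, activated NK as U5A2-13Ag+/CD3−/CD69+, activated NKT as U5A2-13Ag+/CD3+/CD69+. Assays were run in duplicate, mean ± SD.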

Compound	Activity [1]	Activity [2]	Activity [3]	Activity [4]	Activity [5]	Activity [6]	Activity [7]	Activity [8]	Activity [9]	Activity [10]	Activity [11]	Activity [12]	Activity [13]	Activity [14]	Activity [15]	Activity [16]	Activity [17]	Activity [18]	Activity [19]	Activity [20]	also measured
CCCCCCCCCCCCCCCCCCCCCCCCCC(=O)N[C@@H](CO[C@H]1O[C@H](CO)[C@H](O)[C@H](O)[C@H]1O)[C@H](O)[C@H](O)CCc1ccccc1	6.6	2.8	3.2	1.8	2.5	3.6	2	7.6	Active	Active	122.5	3.4	75.3	6.6	2.1	32.9	19.2	2.3	7.9	6.3	Activity [21]: 2.2; Activity [22]: 1.7; Activity [23]: 4.3; Activity [24]: 2.3; Activity [25]: 2.7; Activity [26]: 2.8; Activity [27]: 1.2; Activity [28]: 2.3; Activity [29]: 7.3; Activity [30]: 17.3; Activity [31]: 35; Activity [32]: 158; Activity [33]: Active
CCCCCCCCCCCCCCCCCCCCCCCCCC(=O)N[C@@H](CO[C@H]1O[C@H](CO)[C@H](O)[C@H](O)[C@H]1O)[C@H](O)[C@H](O)CCCCCCCCCCCCCC [RGI-7000]	3.4	2.3	1.8	1.4	1.6	2.9	0.9	7.7	Active	Active	300	7.8	58.9	3.2	2.6	18.7	30.5	51	13.1	5.5	Activity [21]: 3.6; Activity [22]: 1.9; Activity [23]: 3.5; Activity [24]: 2.6; Activity [25]: 3.9; Activity [26]: 1.8; Activity [27]: 1.2; Activity [28]: 1.8; Activity [29]: 7.3; Activity [30]: 10.8; Activity [31]: 30; Activity [32]: 68; Activity [33]: Active

Reference: ChEMBL document CHEMBL1145518, “Potent immune-modulating and anticancer effects of NKT cell stimulatory glycolipids” (2007)
